From ChEMBL document CHEMBL3596194, “Design, synthesis and biological evaluation of bivalent benzoxazolone and benzothiazolone ligands as potential anti-inflammatory/analgesic agents” (Bioorg Med Chem, 2015)
The source made the active and inactive calls. The calls are words filed in the database; no cut-off is given here.

Tests used:
SK-MEL [1] = test: Cytotoxicity against human SK-MEL cells up to 25 ug/ml after 48 hrs by neutral red assay relative to control; format: cell-based
Summary of the method: (§1)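 Cells grown in RPMI-1640 with 10% bovine calf serum and amikacin at 37 °C, 5% CO2. Seeded at 25,000 cells/well and grown 24 h, then exposed 48 h to samples diluted in serum-free medium. Viability by Neutral Red; % decrease vs vehicle; IC50 from dose curves. Triplicate runs, mean reported; doxorubicin as positive control.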

SW1353 = test: Antiinflammatory activity in human SW1353 cells assessed as inhibition of PMA-induced NF-kappaB activity up to 25 ug/ml incubated for 30 mins prior to PMA challenge measured after 8 hrs by luciferase reporter gene assay; format: cell-based
Summary of the method: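 SW1353 chondrosarcoma cells grown in DMEM/F12 with 10% FBS at 37 °C, 5% CO2. Cells electroporated with an NF-κB luciferase plasmid (50 μg/mL, 160 V, one 70-ms pulse) and plated at 1.25 × 10⁵ cells/well. After 24 h, compound was added 30 min before PMA (70 ng/mL), then 8 h incubation. Luciferase read-out as % inhibition vs vehicle; IC50 from dose curves. Sp-1 served as a counter-screen.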

SK-OV-3 [2] = test: Cytotoxicity against human SKOV3 cells up to 25 ug/ml after 48 hrs by neutral red assay relative to control; format: cell-based; conditions: sk-ov-3, 48 h; summary of the method: as §1
BT-549 [3] = test: Cytotoxicity against human BT549 cells up to 25 ug/ml after 48 hrs by neutral red assay relative to control; format: cell-based; conditions: bt-549, 48 h; summary of the method: as §1
[4] = Cytotoxicity against pig LLC-PK11 cells up to 25 ug/ml after 48 hrs by neutral red assay relative to control; format: cell-based, Sus scrofa; conditions: llc-pk11, 48 h; summary of the method: as §1
KB [5] = test: Cytotoxicity against human KB cells up to 25 ug/ml after 48 hrs by neutral red assay relative to control; format: cell-based; summary of the method: as §1
Vero [6] = test: Cytotoxicity against African green monkey Vero cells after 48 hrs by neutral red assay relative to control; format: cell-based; conditions: chlorocebus sabaeus
Summary of the method: (§2)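 Cells grown in RPMI-1640 with 10% bovine calf serum and amikacin at 37°C, 5% CO₂. Seeded 25,000 cells/well, grown 24 h, then exposed to compounds diluted in serum-free medium for 48 h. Viability by Neutral Red uptake, % decrease versus vehicle control. IC50 from dose curves, triplicate means. Doxorubicin positive control.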

[7] = target: T1, Nitric oxide synthase, inducible (Mus musculus) (UniProt P29477); test: Antiinflammatory activity in mouse RAW264.7 cells assessed as inhibition of LPS-induced iNOS activity up to 25 ug/ml incubated for 30 mins prior to LPS challenge measured after 24 hrs by Griess assay; format: cell-based
T1 sequence (whole entry): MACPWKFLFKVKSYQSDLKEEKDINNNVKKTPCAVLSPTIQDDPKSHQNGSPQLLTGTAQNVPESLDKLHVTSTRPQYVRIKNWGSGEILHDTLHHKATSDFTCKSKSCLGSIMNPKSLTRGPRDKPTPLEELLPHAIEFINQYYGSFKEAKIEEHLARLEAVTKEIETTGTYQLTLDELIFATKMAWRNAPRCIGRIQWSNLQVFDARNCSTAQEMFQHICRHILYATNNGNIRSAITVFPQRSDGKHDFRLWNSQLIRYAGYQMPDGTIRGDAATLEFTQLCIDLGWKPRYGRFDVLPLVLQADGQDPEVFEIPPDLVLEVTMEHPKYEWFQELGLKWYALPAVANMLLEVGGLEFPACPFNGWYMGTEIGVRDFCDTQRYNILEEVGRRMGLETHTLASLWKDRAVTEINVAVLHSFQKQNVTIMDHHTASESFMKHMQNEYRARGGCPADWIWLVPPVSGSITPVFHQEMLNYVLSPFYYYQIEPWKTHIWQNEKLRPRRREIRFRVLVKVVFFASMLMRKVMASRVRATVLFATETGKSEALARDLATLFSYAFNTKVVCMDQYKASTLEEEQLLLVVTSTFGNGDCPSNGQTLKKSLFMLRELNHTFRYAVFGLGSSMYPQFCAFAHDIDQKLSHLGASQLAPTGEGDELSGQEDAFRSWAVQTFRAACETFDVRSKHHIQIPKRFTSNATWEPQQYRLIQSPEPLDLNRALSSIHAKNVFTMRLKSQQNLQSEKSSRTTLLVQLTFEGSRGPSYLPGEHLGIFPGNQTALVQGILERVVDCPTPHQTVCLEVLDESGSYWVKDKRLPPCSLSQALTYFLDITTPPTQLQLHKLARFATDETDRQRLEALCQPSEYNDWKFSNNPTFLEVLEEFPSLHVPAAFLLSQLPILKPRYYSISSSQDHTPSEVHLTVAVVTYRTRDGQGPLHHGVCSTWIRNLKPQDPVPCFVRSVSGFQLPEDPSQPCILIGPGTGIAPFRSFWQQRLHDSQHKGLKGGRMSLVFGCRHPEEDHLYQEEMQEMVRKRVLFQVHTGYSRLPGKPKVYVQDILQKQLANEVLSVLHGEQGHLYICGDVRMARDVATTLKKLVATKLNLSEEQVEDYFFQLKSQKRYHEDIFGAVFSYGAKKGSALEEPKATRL
Summary of the method: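 RAW264.7 macrophages seeded at 50,000 cells/well and grown 24 h to ≥75% confluency. Compounds in serum-free medium added 30 min before LPS (5 μg/mL), then 24 h incubation. Nitrite in the supernatant measured with Griess reagent.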

Vero [8] = test: Cytotoxicity against African green monkey Vero cells up to 25 ug/ml after 48 hrs by neutral red assay relative to control; format: cell-based; conditions: chlorocebus sabaeus; summary of the method: as §1
[9] = Cytotoxicity against pig LLC-PK11 cells after 48 hrs by neutral red assay relative to control; format: cell-based; conditions: Sus scrofa, LLC-PK11, 48 h; summary of the method: as §2
[10] = Antiinflammatory activity in human SW1353 cells assessed as inhibition of PMA-induced NF-kappaB activity incubated for 30 mins prior to PMA challenge measured after 8 hrs by luciferase reporter gene assay; format: cell-based
Summary of the method: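 SW1353 cells in DMEM/F12 with 10% FBS, electroporated with NF-κB luciferase plasmid (160 V, one 70-ms pulse), plated at 1.25 × 10⁵ cells/well. After 24 h, graded compound concentrations added 30 min before PMA 70 ng/mL, then 8 h incubation. Luciferase read-out, % inhibition versus vehicle, IC50 from dose curves. Sp-1 reporter served as nonspecific control.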

SK-MEL [11] = test: Cytotoxicity against human SK-MEL cells after 48 hrs by neutral red assay relative to control; format: cell-based; summary of the method: as §2
BT-549 [12] = test: Cytotoxicity against human BT549 cells after 48 hrs by neutral red assay relative to control; format: cell-based; conditions: BT-549, 48 h; summary of the method: as §2
KB [13] = test: Cytotoxicity against human KB cells after 48 hrs by neutral red assay relative to control; format: cell-based; summary of the method: as §2
SK-OV-3 [14] = test: Cytotoxicity against human SKOV3 cells after 48 hrs by neutral red assay relative to control; format: cell-based; conditions: SK-OV-3, 48 h; summary of the method: as §2

O=c1oc2ccccc2n1CCCCCN1CCN(CCCCn2c(=O)oc3ccccc32)CC1
Activity (SK-MEL [1]): Non-toxic
inhibition (SW1353): inactive
Activity (SK-OV-3 [2]): Non-toxic
Activity (BT-549 [3]): Non-toxic
Activity [4]: Non-toxic
Activity (KB [5]): Non-toxic
IC50 (Vero [6]): 17.6 µM

O=c1oc2ccccc2n1CCN1CCN(CCn2c(=O)oc3ccccc32)CC1
Activity (SK-MEL [1]): Non-toxic
inhibition (SW1353): inactive
Activity (SK-OV-3 [2]): Non-toxic
inhibition [7]: inactive
Activity (BT-549 [3]): Non-toxic
Activity [4]: Non-toxic
Activity (Vero [8]): Non-toxic
Activity (KB [5]): Non-toxic

O=c1sc2ccccc2n1CCCN1CCN(CCn2c(=O)sc3ccccc32)CC1
Activity (SK-MEL [1]): Non-toxic
inhibition (SW1353): inactive
IC50 [9]: 24.1 µM
Activity (SK-OV-3 [2]): Non-toxic
inhibition [7]: inactive
Activity (BT-549 [3]): Non-toxic
Activity (Vero [8]): Non-toxic
Activity (KB [5]): Non-toxic

c1ccc2oc(SCCCCN3CCN(CCCCSc4nc5ccccc5o4)CC3)nc2c1
IC50 [10]: 1.4 µM
IC50 (SK-MEL [11]): 25 µM
IC50 [9]: 23.5 µM
IC50 (BT-549 [12]): 22.5 µM
Activity (SK-OV-3 [2]): Non-toxic
IC50 (KB [13]): 25 µM
Activity (Vero [8]): Non-toxic

O=c1sc2ccccc2n1CCCN1CCN(CCCn2c(=O)sc3ccccc32)CC1
Activity (SK-MEL [1]): Non-toxic
inhibition (SW1353): inactive
IC50 [9]: 23.5 µM
Activity (SK-OV-3 [2]): Non-toxic
Activity (BT-549 [3]): Non-toxic
Activity (Vero [8]): Non-toxic
Activity (KB [5]): Non-toxic

O=c1oc2ccccc2n1CCCN1CCN(CCn2c(=O)oc3ccccc32)CC1
Activity (SK-MEL [1]): Non-toxic
inhibition (SW1353): inactive
Activity (SK-OV-3 [2]): Non-toxic
inhibition [7]: inactive
Activity (BT-549 [3]): Non-toxic
Activity [4]: Non-toxic
Activity (Vero [8]): Non-toxic
Activity (KB [5]): Non-toxic

O=c1oc2ccccc2n1CCCCCN1CCN(CCCCCn2c(=O)oc3ccccc32)CC1
Activity (SK-MEL [1]): Non-toxic
IC50 [10]: 3.43 µM
Activity (SK-OV-3 [2]): Non-toxic
Activity (BT-549 [3]): Non-toxic
Activity [4]: Non-toxic
Activity (KB [5]): Non-toxic
IC50 (Vero [6]): 19.4 µM

O=c1sc2ccccc2n1CCCCCN1CCN(CCn2c(=O)sc3ccccc32)CC1
Activity (SK-MEL [1]): Non-toxic
IC50 [10]: 1.71 µM
Activity (SK-OV-3 [2]): Non-toxic
Activity (BT-549 [3]): Non-toxic
Activity [4]: Non-toxic
Activity (KB [5]): Non-toxic
IC50 (Vero [6]): 23.8 µM

O=c1oc2ccccc2n1CCCCN1CCN(CCCCn2c(=O)oc3ccccc32)CC1
Activity (SK-MEL [1]): Non-toxic
inhibition (SW1353): inactive
Activity (SK-OV-3 [2]): Non-toxic
inhibition [7]: inactive
Activity (BT-549 [3]): Non-toxic
Activity [4]: Non-toxic
Activity (Vero [8]): Non-toxic
Activity (KB [5]): Non-toxic

O=c1sc2ccccc2n1CCN1CCN(CCn2c(=O)sc3ccccc32)CC1
Activity (SK-MEL [1]): Non-toxic
inhibition (SW1353): inactive
Activity (SK-OV-3 [2]): Non-toxic
inhibition [7]: inactive
Activity (BT-549 [3]): Non-toxic
Activity [4]: Non-toxic
Activity (Vero [8]): Non-toxic
Activity (KB [5]): Non-toxic

O=c1sc2ccccc2n1CCCCN1CCN(CCCn2c(=O)sc3ccccc32)CC1
Activity (SK-MEL [1]): Non-toxic
IC50 [10]: 1.71 µM
IC50 [9]: 19.2 µM
Activity (SK-OV-3 [2]): Non-toxic
Activity (BT-549 [3]): Non-toxic
Activity (Vero [8]): Non-toxic
Activity (KB [5]): Non-toxic

O=c1oc2ccccc2n1CCCCN1CCN(CCn2c(=O)oc3ccccc32)CC1
Activity (SK-MEL [1]): Non-toxic
inhibition (SW1353): inactive
Activity (SK-OV-3 [2]): Non-toxic
inhibition [7]: inactive
Activity (BT-549 [3]): Non-toxic
Activity [4]: Non-toxic
Activity (Vero [8]): Non-toxic
Activity (KB [5]): Non-toxic

O=c1sc2ccccc2n1CCCCCN1CCN(CCCCCn2c(=O)sc3ccccc32)CC1
IC50 (SK-MEL [11]): 19.8 µM
IC50 (BT-549 [12]): 19.3 µM
Activity [4]: Non-toxic
Activity (Vero [8]): Non-toxic
Activity (KB [5]): Non-toxic
IC50 (SK-OV-3 [14]): 25 µM

COc1cccc2c1C(=O)c1c(O)c3c(c(O)c1C2=O)C[C@@](O)(C(=O)CO)C[C@@H]3O[C@H]1C[C@H](N)[C@H](O)[C@H](C)O1 [DOXORUBICIN]
IC50 (SK-MEL [11]): 0.14 µM
IC50 [9]: 0.79 µM
IC50 (BT-549 [12]): 0.17 µM
IC50 (KB [13]): 0.22 µM
IC50 (Vero [6]): 0.92 µM
IC50 (SK-OV-3 [14]): 0.2 µM

O=c1sc2ccccc2n1CCCCCCN1CCN(CCCCn2c(=O)sc3ccccc32)CC1
IC50 [10]: 0.83 µM
IC50 (SK-MEL [11]): 14.5 µM
IC50 (BT-549 [12]): 21.3 µM
Activity (SK-OV-3 [2]): Non-toxic
Activity [4]: Non-toxic
IC50 (KB [13]): 19.5 µM
Activity (Vero [8]): Non-toxic
